Compound activity: PubChem, Johns Hopkins Ion Channel Center
Shown are actives, neighbours in structure and some others; about 2.3% of the full set was active somewhere.
TRPC6 inhibitor: mouse TRPC6 channel inhibitors, primary screen, cell-based, HEK293, membrane potential dye | ACh-evoked depolarization; active compounds read low | B-score at 10 µM | hit rate 1.1% among 310,000;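 active = B-score under library mean minus 3 SD, initial fluorescence not abnormally high, positive integrated signal ratio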;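 note: B-score derived from integrated fluorescence ratio over the kinetic read; more negative B-score means stronger inhibition of depolarization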
Target sequence (Q61143 whole entry, looked up): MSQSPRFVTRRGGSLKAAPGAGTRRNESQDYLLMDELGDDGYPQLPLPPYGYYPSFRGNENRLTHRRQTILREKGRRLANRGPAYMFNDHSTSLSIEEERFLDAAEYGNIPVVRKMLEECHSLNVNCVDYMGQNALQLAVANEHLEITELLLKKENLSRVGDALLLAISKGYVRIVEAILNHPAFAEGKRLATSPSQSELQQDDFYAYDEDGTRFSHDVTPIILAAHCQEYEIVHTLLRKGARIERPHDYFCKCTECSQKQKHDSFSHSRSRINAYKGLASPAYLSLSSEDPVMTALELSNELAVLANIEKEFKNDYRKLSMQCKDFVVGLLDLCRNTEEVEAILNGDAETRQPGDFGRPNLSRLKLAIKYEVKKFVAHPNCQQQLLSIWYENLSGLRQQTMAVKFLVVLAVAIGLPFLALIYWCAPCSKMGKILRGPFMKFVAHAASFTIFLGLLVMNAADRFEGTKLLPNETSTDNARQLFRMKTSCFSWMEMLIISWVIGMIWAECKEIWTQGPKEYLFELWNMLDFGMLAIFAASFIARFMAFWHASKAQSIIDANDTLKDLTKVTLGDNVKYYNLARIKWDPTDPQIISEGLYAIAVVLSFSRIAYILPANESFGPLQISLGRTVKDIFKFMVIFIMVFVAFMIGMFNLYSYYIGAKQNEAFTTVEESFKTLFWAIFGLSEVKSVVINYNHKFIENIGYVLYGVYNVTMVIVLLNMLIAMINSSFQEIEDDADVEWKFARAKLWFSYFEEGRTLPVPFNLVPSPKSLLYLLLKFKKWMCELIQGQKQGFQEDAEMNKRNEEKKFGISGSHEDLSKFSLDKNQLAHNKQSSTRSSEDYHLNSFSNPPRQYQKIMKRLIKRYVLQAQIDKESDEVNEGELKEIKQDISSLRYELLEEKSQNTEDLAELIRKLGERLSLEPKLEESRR
TRPC4 potent: positive allosteric modulators of TRPC4, primary screen, cell-based, mouse TRPC4beta, HEK293 mu-opioid, Fluo-4 calcium | Short transient receptor potential channel 4 (Mus musculus), Q9QUQ5 | DAMGO EC20, Fluo-4 Ca2+ flux; active compounds read high | B-score at 10 µM | hit rate 0.42% among 310,000;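 active = B-score of calcium response area above 5 SD of library B-scores, with initial fluorescence ratio within 5 SD of library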;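 note: B-score of integrated fluorescence ratio over time as area under calcium response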
TRPC4 inh: inhibitors of mouse TRPC4 channel, primary screen, Fluo4 calcium, HEK293 TRPC4beta/mu-opioid cells; B-score at 10 µM; hit rate 0.39% among 300,000; Short transient receptor potential channel 4 (Mus musculus), Q9QUQ5; DAMGO-evoked Fluo4 calcium flux; active compounds read low;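 active = B-score over 3 SD under the library average, no early fluorescence shift, positive overall ratio signal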
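Test system – stable TRPC4beta/mu-opioid receptor HEK293 cells · Probe or stimulus – DAMGO, a submaximal dose followed by a maximal one · Dosing – one concentration per compound · Signal – Fluo4 calcium fluorescence by kinetic imaging, 5 s 1 Hz baseline · Evaluation – per-well B score of integrated baseline-normalized Fluo4 ratio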
TRPC4 act: activators of mouse TRPC4 channel, primary screen, Fluo4 calcium, HEK293 TRPC4beta/mu-opioid cells. Fluo4 calcium fluorescence; active compounds read high. B-score at 10 µM. hit rate 0.49% among 310,000. AID 2237, 2010;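 active = B-score above 5 SD of library B-scores, and initial fluorescence ratio not above library mean plus 5 SD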;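 note: positive B-score marks a calcium rise read as TRPC4 activation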
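Incubation: 45 min room-temperature Fluo4 loading, 110 s read / System: HEK293 cells stably co-expressing mouse TRPC4beta and mu-opioid receptor / Signal: Fluo4 fluorescence, kinetic / Control set: buffer (low) and maximal DAMGO (high) / Measure: integrated baseline-normalised fluorescence ratio, converted to per-well B score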
TRPC6 act: mouse TRPC6 channel activators, primary screen, cell-based, HEK293, membrane potential dye | B-score at 10 µM | HEK293-TRPC6 membrane potential dye fluorescence; active compounds read high | hit rate 0.13% among 310,000 | Short transient receptor potential channel 6 (Mus musculus), Q61143;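 active = B-score of the integrated fluorescence ratio above library mean plus 3 SD, and starting fluorescence ratio within library mean plus 5 SD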;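 note: higher score means more depolarization so channel activation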
Numbers without * were called inactive.

For O=C(CSc1nc(=O)n(CCN2CCOCC2)c2c1CCC2)Nc1ccc(OC(F)(F)F)cc1 the results were TRPC6 inhibitor inactive, TRPC4 potent inactive, TRPC4 inh -6*, TRPC4 act inactive and TRPC6 act inactive.
For Cc1ccc(-n2cnn(-c3ccc([N+](=O)[O-])cc3[N+](=O)[O-])c2=O)cc1 the results were TRPC6 inhibitor inactive, TRPC4 potent inactive, TRPC4 inh -6*, TRPC4 act inactive and TRPC6 act inactive.
`CCCCn1c(CN2CCN(c3cccc(Cl)c3)CC2)nc2c1c(=O)n(C)c(=O)n2C` gave TRPC6 inhibitor inactive, TRPC4 potent inactive, TRPC4 inh inactive, TRPC4 act inactive and TRPC6 act inactive.
For C=CCNC(=O)C(=O)NCC1CCCN1S(=O)(=O)c1cccs1 (stereo unspecified) the results were TRPC6 inhibitor inactive, TRPC4 potent 86*, TRPC4 inh inactive, TRPC4 act inactive and TRPC6 act inactive.
For c1ccc(COc2cccc(CNCc3cccnc3)c2)cc1 the results were TRPC6 inhibitor inactive, TRPC4 potent inactive, TRPC4 inh -6*, TRPC4 act inactive and TRPC6 act inactive.
For O=C(Nc1cccc2ncccc12)c1cccc(Br)c1 the results were TRPC6 inhibitor inactive, TRPC4 potent 14*, TRPC4 inh inactive, TRPC4 act inactive and TRPC6 act inactive.
For CN1CCN(CC(O)COc2ccc(Cl)cc2)CC1 (stereo unspecified) the results were TRPC6 inhibitor inactive, TRPC4 potent inactive, TRPC4 inh inactive, TRPC4 act inactive and TRPC6 act inactive.
Screening NCCNC(=O)c1c(O)c2cccc3c2n(c1=O)CCC3 returned TRPC6 inhibitor inactive, TRPC4 potent inactive, TRPC4 inh inactive, TRPC4 act 104* and TRPC6 act inactive.
`Cn1nnc(NC(=O)C(c2ccccc2)c2ccccc2)n1` gave TRPC6 inhibitor inactive, TRPC4 potent inactive, TRPC4 inh inactive, TRPC4 act inactive and TRPC6 act inactive.
COc1ccccc1N1CCN(C(c2cccs2)C(C)NC(=O)c2ccco2)CC1 (stereo unspecified) was read as TRPC6 inhibitor inactive, TRPC4 potent inactive, TRPC4 inh inactive, TRPC4 act 103* and TRPC6 act inactive.
`O=C(CCSc1nc(-c2ccco2)cc(C(F)(F)F)n1)N1CCN(c2ccccn2)CC1` gave TRPC6 inhibitor -6.34*, TRPC4 potent inactive, TRPC4 inh inactive, TRPC4 act inactive and TRPC6 act inactive.
CCOC(=O)c1cnc2ccccc2c1NCc1ccco1 was read as TRPC6 inhibitor inactive, TRPC4 potent inactive, TRPC4 inh -6*, TRPC4 act inactive and TRPC6 act inactive.
For COc1ccc(N2CCN(C(=O)c3sc4ncn(CC(=O)N5CCCCC5C)c(=O)c4c3C)CC2)cc1 (stereo unspecified) the results were TRPC6 inhibitor inactive, TRPC4 potent inactive, TRPC4 inh inactive, TRPC4 act inactive and TRPC6 act inactive.
COc1ccc(C(C(=O)NCC2CCCO2)N(Cc2cccs2)C(=O)c2snc(C(N)=O)c2N)cc1 (stereo unspecified) was read as TRPC6 inhibitor inactive, TRPC4 potent inactive, TRPC4 inh inactive, TRPC4 act inactive and TRPC6 act inactive.
CCCOC(=O)C1=C(C)NC2=C(C(=O)CC(C)(C)C2)C1c1ccc(N(C)C)cc1 (stereo unspecified) was read as TRPC6 inhibitor inactive, TRPC4 potent inactive, TRPC4 inh inactive, TRPC4 act inactive and TRPC6 act inactive.
Screening Cc1nnc(C)c2c(C)n(C(C)c3ccccc3)c(C)c12 (stereo unspecified) returned TRPC6 inhibitor inactive, TRPC4 potent inactive, TRPC4 inh inactive, TRPC4 act inactive and TRPC6 act inactive.
O=C(Nc1nc(N2C(=O)c3ccccc3C2=O)n(-c2ccccc2)n1)c1ccc(Cl)cc1 was read as TRPC6 inhibitor inactive, TRPC4 potent inactive, TRPC4 inh -6*, TRPC4 act 47* and TRPC6 act inactive.
Screening Cc1cc(-c2cn3ccccc3n2)c(C)n1-c1ccccc1 returned TRPC6 inhibitor inactive, TRPC4 potent inactive, TRPC4 inh -7*, TRPC4 act inactive and TRPC6 act inactive.
For CCOC(=O)c1cnc2ccc(C(=O)OC)cc2c1NCCc1ccc(OC)c(OC)c1 the results were TRPC6 inhibitor inactive, TRPC4 potent inactive, TRPC4 inh inactive, TRPC4 act inactive and TRPC6 act inactive.
COC(=O)c1cc(CSC(=N)N)ccc1OCCC(C)C was read as TRPC6 inhibitor inactive, TRPC4 potent inactive, TRPC4 inh inactive, TRPC4 act inactive and TRPC6 act inactive.
COc1ccc(N2CCN(C(=O)Cn3nnc(-c4cccs4)n3)CC2)cc1 was read as TRPC6 inhibitor inactive, TRPC4 potent inactive, TRPC4 inh inactive, TRPC4 act inactive and TRPC6 act inactive.
`Cc1cc(Nc2cccc(Cl)c2)c2ccccc2n1` gave TRPC6 inhibitor inactive, TRPC4 potent inactive, TRPC4 inh inactive, TRPC4 act inactive and TRPC6 act inactive.
Screening CCN(CC)C(=O)CCc1nnc(CCc2c[nH]c3ccccc23)o1 returned TRPC6 inhibitor inactive, TRPC4 potent inactive, TRPC4 inh inactive, TRPC4 act inactive and TRPC6 act inactive.
For COc1cc(OC)cc(C(=O)Nc2cccc(NC(=O)c3ccccc3)c2)c1 the results were TRPC6 inhibitor inactive, TRPC4 potent inactive, TRPC4 inh inactive, TRPC4 act inactive and TRPC6 act inactive.
CCC(=O)c1cc2c(C)cc(=O)oc2c(C)c1OC(=O)C(C)C was read as TRPC6 inhibitor inactive, TRPC4 potent inactive, TRPC4 inh -6*, TRPC4 act inactive and TRPC6 act inactive.
CCOc1ccccc1NC=C1C(=O)OC2(CCCCC2)OC1=O was read as TRPC6 inhibitor inactive, TRPC4 potent inactive, TRPC4 inh inactive, TRPC4 act inactive and TRPC6 act inactive.
`COc1ccc(/C=C\c2cc(OC)c(OC)cc2CC[N+](C)(C)C)cc1OC` gave TRPC6 inhibitor -7.71*, TRPC4 potent inactive, TRPC4 inh inactive, TRPC4 act inactive and TRPC6 act inactive.
`CCCOc1ccc(CSC(=N)N)cc1C(=O)OC` gave TRPC6 inhibitor inactive, TRPC4 potent inactive, TRPC4 inh inactive, TRPC4 act 185* and TRPC6 act inactive.
`Cc1ccc(-n2c3nc(=O)[nH]c(=O)c-3cc3cc([N+](=O)[O-])ccc32)cc1C` gave TRPC6 inhibitor inactive, TRPC4 potent 10*, TRPC4 inh inactive, TRPC4 act inactive and TRPC6 act inactive.
